Screening results deposited in PubChem BioAssay by several laboratories.
Shown are actives, neighbours in structure and some others; about 9.6% of the full set was active somewhere.
L major viab: inhibitors of Leishmania major promastigote growth | Leishmania major promastigotes, resazurin fluorescence viability | inhibition, % at 10 µM | actives 9% (n = 200,000); in the data active means inhibition above about 50%;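 further: promastigotes grown with compound for 44 hours at 28 °C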
Ba/F3 V617F tox: reduce viability of Ba/F3 cells dependent on JAK2V617F | actives 1.1% (n = 220,000) | inhibition, % at 5.6 µM | Ba/F3 EpoR-JAK2V617F viability, ATP luminescence | AID 1446;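 active means inhibition above the campaign mean plus 3 SD over all tested compounds, cut at about 24% in these data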;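 further: cytokine-independent growth of Ba/F3 cells driven by EpoR plus mutant JAK2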
MT stabilize HCS: microtubule stabilizers in HeLa cells | HeLa tubulin immunostaining HCS, 24 h; share of cells brighter than vehicle mean+2SD | % tubulin-high responders, % at 10 µM | actives 0.83% (n = 200,000) | AID 2205;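 active means plate Z-score above 3 for both tubulin-high and condensed-nucleus cell shares, with cell loss under 80%, at 10 µM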;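 further: anti alpha tubulin signal scored within the nucleus-defined area of each cell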
bCat nuc transl: modulators of beta-catenin nuclear translocation | AID 1665 | HeLa beta-catenin nuclear translocation, immunofluorescence imaging | actives 0.3% (n = 190,000) | nuclear translocation activity, % at 5 µM;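 active means nuclear translocation activity above 50% at 5 µM, with a well cell count of 50 or more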;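 further: per-cell ratio of nuclear to cytoplasmic median beta-catenin stain intensity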
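System: Human HeLa cells, endogenous beta-catenin | Compound dosing: 5 µM primary, 0.02–20 µM confirmation | Timing: 24 h compound exposure at 37°C, 5% CO2 | Measured by: Fluorescence imaging of beta-catenin antibody stain plus DAPI | Read-out basis: % activation of per-cell nuclear versus cytoplasmic median beta-catenin signal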
BaF3 tox: counter-screen for JAK2V617F inhibitors: parental Ba/F3 viability inhibitors; AID 1486; CellTiter-Glo ATP luminescence; actives 1.1% (n = 220,000); inhibition, % at 5.6 µM;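 active means inhibition above a per-campaign cutoff, the mean inhibition of all tested compounds plus 3 SD, cut at about 27% in these data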
APP 5UTR inh: APP translation inhibition | inhibition, % at 2 µM | actives 0.82% (n = 190,000) | SH-SY5Y APP 5'UTR-luciferase reporter, luminescence;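 active means inhibition above a set limit, derived from the sample mean plus 3 SD, cut at about 45% in these data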
Each line names hits and unclear results; the compound was inactive in the other large screens.

CCNc1sc(S(C)(=O)=O)nc1S(=O)(=O)c1ccc(Cl)cc1	none
CCN(CC(=O)NCc1ccc(Cl)cc1)C(=O)c1ccc(S(=O)(=O)N(C)C)cc1	none
CCCCC(=O)Nc1ccc(C(=O)Nc2ccc(S(=O)(=O)Nc3ccc(C)cc3)cc2)cc1	none
Cc1[nH]c2ccccc2c1SCC(=O)N1CCCc2ccccc21	L major viab 99
c1ccc(CC2CCN(C3=Nc4cccc5cccc3c45)CC2)cc1	L major viab 100
COc1ccc(C[C@H]2CN3C(=NC[C@H]3Cc3ccccc3)N2CCNC(=O)CCC2CCCCC2)cc1	L major viab 76
CCCOC(=O)c1ccc(OCC(O)Cn2c(C)nc3ccccc32)cc1 (centres undefined)	none
COc1c(S(=O)(=O)NCCN2CCOCC2)ccc(Cl)c1Cl	L major viab 67
CCCN1CCN(C(=O)CCCn2c(C)c3cnn(-c4ccccc4)c(=O)c3c2C)CC1	L major viab 85 (no result: Ba/F3 V617F tox, bCat nuc transl, BaF3 tox)
Cn1c(SCCS(=O)(=O)c2ccc(Cl)cc2)nnc1-c1ccccc1	L major viab 100.0
O=C(c1ccccc1-c1ccccc1)N1CCN(c2ccccn2)CC1	Ba/F3 V617F tox 75.0, MT stabilize HCS 42.8, bCat nuc transl 65.9, BaF3 tox 55.0, APP 5UTR inh 46.5
O=C(CSc1n[nH]c(=O)[nH]c1=O)NC1CC1	none
COC(=O)c1ccc(NC(=O)CCOc2ccccc2)cc1	none
O=C(CSc1nc2ccccc2c(=O)n1-c1ccccc1)c1c[nH]c2ccccc12	L major viab 51 (no result: bCat nuc transl)
CCOC(=O)C1=C(C)N(C)C(C)=C(C(=O)OCC)C1c1cccnc1	L major viab 95 (no result: bCat nuc transl)
O=C(NCc1ccc(F)cc1)c1ccccc1OCc1ccccc1	L major viab 79 (no result: bCat nuc transl)
CC1=C(C(=O)Nc2cccc(F)c2)C(c2ccsc2)C2=C(CC(C)(C)CC2=O)N1 (centres undefined)	Ba/F3 V617F tox 81, MT stabilize HCS 12, bCat nuc transl 76, BaF3 tox 49, APP 5UTR inh 60
CSCCC(NC(=O)/C(=C\c1ccc(Cl)cc1)NC(=O)c1ccccc1)C(=O)O (centres undefined)	none
Cc1cc(C)c(C)c(OCCCn2ccnc2)c1	L major viab 82 (no result: bCat nuc transl)
COc1ccccc1NC(=O)C1=C(C)Nc2nnnn2C1c1ccccn1 (centres undefined)	L major viab 85
COCCn1c(-c2ccc(Cl)cc2)cnc1SCC(=O)NCCc1ccc(OC)c(OC)c1	L major viab 70
CCC(C)NCCOCCOc1ccc(Cl)c2ccccc12 (centres undefined)	L major viab 99.9
O=C(CSc1nnc2c(Cl)cc(Cl)cn12)N1CCN(c2ccc(F)cc2)CC1	L major viab 53 (no result: bCat nuc transl)
COc1cc(OC)c(OC)cc1CN1CCN(Cc2ccc(SC)cc2)CC1	L major viab 95
Cc1cc(C)nc(NC(=NCCc2c[nH]c3ccccc23)NC(=O)Nc2ccc(Cl)c(Cl)c2)n1	L major viab 98.2
Cc1c(N)cccc1-c1nc2ccccc2[nH]1	none
c1ccc(-n2cnc3cc(NCc4cccs4)ccc32)cc1	MT stabilize HCS 41
CC1CCCCN1C(=O)N[C@@H](Cc1ccccc1)C(=O)O (some centres undefined)	L major viab 51
CC1CCCCC1n1c(-c2cccnc2)n[nH]c1=S (centres undefined)	none
CCN(CC)c1ccc(NC(=O)c2ccc3c(c2)c(C)c(C)n3C)cc1	MT stabilize HCS 14 (no result: bCat nuc transl)
O=c1c2cc(NC(=S)NCCCN3CCC(Cc4ccccc4)CC3)ccc2nc2n1CCCCC2	L major viab 99
CC[C@@H](C)[C@@H](C(=O)N1CCN(C(=O)OC(C)(C)C)CC1)n1cc(CCCCNC(=O)OC(C)(C)C)nn1	none
CCCn1nc(C(=O)Nc2nc3ccccc3[nH]2)c2ccccc2c1=O	L major viab 93.2 (no result: bCat nuc transl)
Cn1c(C(=O)N2CCCC(C(=O)O)C2)cc2sccc21 (centres undefined)	BaF3 tox 94.6 (no result: bCat nuc transl)
CC1=C(C(=O)Nc2ccccc2)C(c2ccc(Cl)cc2)n2c(s/c(=C/c3cccc(OCC(=O)O)c3)c2=O)=N1 (centres undefined)	none
CN1/C(=C\C(=O)CSc2ncn[nH]2)C(C)(C)c2ccccc21	none
Cc1cc2nc(CCN(Cc3cccnc3)C(=S)Nc3ccc(F)cc3)[nH]c2cc1C	none
O=C(OC(C(=O)Nc1cccc(C(F)(F)F)c1)c1ccccc1)C1CCCCC1 (centres undefined)	none
O=C(Nc1cccc(Cl)c1)OCc1cn(-c2ccc(Cl)cc2)nn1	none
COc1ccc(N2CCN(C(=O)CSc3ccccc3)CC2)cc1	none
C=CCN(CC=C)CCCOc1ccc(Br)cc1Cl	L major viab 51.2
COc1ccc(C)cc1S(=O)(=O)N(CC(=O)Nc1cccc([N+](=O)[O-])c1)c1ccccc1	L major viab 56.0
CC(=O)Oc1ccc(N(C(C)=O)S(=O)(=O)c2cccs2)c2ccccc12	L major viab 100
CC1CCCN(CCOc2ccc(Br)cc2)C1 (centres undefined)	L major viab 51
CS(=O)(=O)c1ccc(Sc2nc3ccccc3[nH]2)c([N+](=O)[O-])c1	none
O=C(c1ccccc1Oc1ccccc1)N1CCN(c2ccccc2)CC1	none
O=C(NCc1ccccc1)c1cncc(Br)c1	none
O=C(O)c1ccccc1CSc1nnc2c(n1)[nH]c1ccccc12	none (no result: L major viab, MT stabilize HCS, APP 5UTR inh)
COc1ccc(Oc2cn[nH]c2-c2ccc(O)cc2O)cc1	L major viab 58
O=C(Nc1ccccc1Cl)N1CCN(c2ccccn2)CC1	none
CCOC(=O)C1(CCOc2ccccc2)CCN(Cc2cnc(SC)nc2)CC1	L major viab 86.1
Cc1ccc2nc(-c3ccccc3)c(CN3CCSCC3)n2c1	L major viab 63
O=c1c2cc(NC(=S)N3CCC(N4CCCCC4)CC3)ccc2nc2n1CCCCC2	none
O=C(C1=NNC2C(=O)N(c3ccccc3)C(=O)C12)c1nc(Cl)ccc1Cl (centres undefined)	none
O=C1N(c2cccc(Cl)c2)C(c2ccc(Cl)cc2)N2CCCN12 (centres undefined)	none
Cc1ccc2nc(-c3ccccc3)c(CN3CCOCC3)n2c1	none
C/C(=C\C(=O)c1ccc(Cl)cc1Cl)N(C)C	none
CC(=O)CC1OC(=O)C(Br)=C1NCc1ccccc1 (centres undefined)	Ba/F3 V617F tox 75.2, BaF3 tox 28.4, APP 5UTR inh 71.2
O=C(c1ccncc1)c1ccc(N2CCN(C3CC(=O)N(Cc4ccccc4)C3=O)CC2)cc1 (centres undefined)	L major viab 98
CNC(=O)c1ccc(-c2ccc(Cl)c(Cl)c2)s1	L major viab 56
O=C(c1ccco1)N1CCCN(Cc2nc(-c3cccs3)no2)CC1	L major viab 86.2
Cc1cc(C)nc(NC(=NCCc2c[nH]c3ccccc23)NC(=O)Nc2cccc([N+](=O)[O-])c2)n1	none
C#CC[N+](C)(C)C(C#Cc1ccccc1)CC=C (centres undefined)	Ba/F3 V617F tox 26, BaF3 tox 48
COc1ccc(C[C@H]2CN3C(=NC[C@@H]3Cc3ccccc3)N2CCNC(=O)c2ccc(C)c(Br)c2)cc1	L major viab 95
